This is an account of results in ChEMBL document CHEMBL2202960, “Discovery of the investigational drug TAK-441, a pyrrolo[3,2-c]pyridine derivative, as a highly potent and orally active hedgehog signaling inhibitor: modification of the core skeleton for improved solubility” (Bioorg Med Chem, 2012).

One series has as its target Sonic hedgehog protein (Mus musculus, UniProt Q62226). Put plainly: Inhibition of recombinant mouse Shh-N expressed in mouse NIH3T3/Gli-luc cells assessed as inhibition of Gli1 expression after 48 hrs by luciferase reporter gene assay. It is filed as cell-based. In outline: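 NIH3T3/Gli-luc cells were kept in DMEM with 10% FBS and 500 µg/mL G418, then seeded overnight on collagen-coated plates at 7.5×10³ cells/well (37 °C, 5% CO2). Final well conditions were 5.8% FBS, 1 µg/mL Shh-N and 0.03–1000 nM compound (n = 4 wells), incubated 48 h. Controls used 0.1% DMSO ± Shh-N. Read-out was Bright-Glo luciferase, and IC50 is the mean of four measurements.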
Background: In a reporter assay the amount or activity of a reporter protein is the signal.

Series [1] can be described thus: Solubility of the compound in lapanese pharmacopoeia second fluid at pH 6.8. It is filed as physicochemical. Conditions: Japanese Pharmacopoeia second fluid. In outline: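 Solubility was measured in Japanese Pharmacopoeia second fluid, pH 6.8. After incubation, precipitate was removed by filter-plate filtration and dissolved compound in the filtrate was quantified by HPLC.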

Series [2] can be described thus: Oral bioavailability in rat at 10 mg/kg. It is filed as ADME, organism-based. Conditions: in vivo. In a few lines:
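Rats (n = 3, listed as non-fasted) given 1 mg/kg iv and 10 mg/kg po. Plasma was deproteinized with methanol containing internal standard, centrifuged, and diluted in 0.01 mol/L ammonium formate/[MeCN/formic acid 100:0.2] (7:3). F was calculated from mean AUC_0–24h values after oral and intravenous dosing.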

A short description of series [3]: Clearance in rat at 1 mg/kg, iv and 10 mg/kg, po. It is filed as ADME, organism-based. The note with it: in vivo. In a few lines:
(§1)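 Single doses were given to rats and dogs: 1 mg/kg iv and 10 mg/kg po. Plasma was deproteinized with methanol containing internal standard, then diluted with 0.01 mol/L ammonium formate/(MeCN/formic acid) 7:3. Rat values are the mean ± SD of three non-fasted animals. Dog values come from four fed animals, with F calculated per animal from AUC0–24h.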

Series [4] can be described thus: Volume of distribution at steady state in rat at 1 mg/kg, iv and 10 mg/kg, po. Conditions: in vivo, read-out: Vdss. It is filed as ADME, organism-based. In outline:
as §1

Series [5] relates to Mus musculus. Description: Antitumor activity in Ptc1+/- p53-/- medulloblastoma allograft model of mouse assessed as tumor growth inhibition at 25 mg/kg, po qd for 14 days relative to control. It is filed as functional. In a few lines: (§2)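 Medulloblastoma tumours were serially passaged subcutaneously in nude mice (CAnN.Cg-Foxn1nu). Treatment started at 150–250 mm³ tumour volume: oral dosing as a 0.5% methylcellulose suspension for 14 days, once daily per the figure legend. Tumours were measured by caliper, with V = (a×b²)/2. T/C% = mean treated (Vend−Vstart) / control (Vend−Vstart) × 100, with n = 5 and a 1-tailed Shirley-Williams test against vehicle.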

Series [6] can be described thus: Oral bioavailability in dog at 10 mg/kg. It is filed as ADME, organism-based, Canis lupus familiaris. Conditions: in vivo. In outline:
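Fed dogs (n = 4) given 1 mg/kg iv and 10 mg/kg po. Plasma was deproteinized with methanol containing internal standard, centrifuged, and diluted in 0.01 mol/L ammonium formate/[MeCN/formic acid 100:0.2] (7:3). F was calculated per animal from AUC_0–24h after oral versus intravenous dosing in the same dog.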

Series [7] deals with Mus musculus. Description: Antitumor activity in Ptc1+/- p53-/- medulloblastoma allograft model of mouse assessed as tumor growth inhibition at 1 mg/kg, po qd for 14 days relative to control. It is filed as functional. In a few lines:
as §2

Series [8] can be described thus: AUC (0 to 24 hrs) in dog at 10 mg/kg, po. It is filed as ADME, organism-based, Canis lupus familiaris. Details: time < 24 hr, dose 10 mg/kg, route oral. The note with it: plasma. In outline:
(§3)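 Fed dogs were dosed at 1 mg/kg iv and 10 mg/kg po. Plasma was collected over 0–24 h, deproteinized with methanol containing an internal standard, centrifuged, and diluted with 0.01 mol/L ammonium formate/(MeCN/formic acid 100:0.2) (7:3) for compound quantitation. AUC_0–24h is reported as mean ± SD of four animals.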

Series [9] is described as follows: AUC (0 to 24 hrs) in rat at 1 mg/kg, iv. Details: time < 24 hr, dose 1 mg/kg, route intravenous. It is filed as ADME, organism-based. The note with it: plasma. In outline:
(§4)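 Rats were given 1 mg/kg iv or 10 mg/kg po and were non-fasted. Plasma was sampled over 0–24 h, deproteinized with methanol plus an internal standard, centrifuged, diluted in 0.01 mol/L ammonium formate/(MeCN/formic acid 100:0.2) (7:3), and centrifuged again. AUC_0–24h is reported as mean ± SD of three animals.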

The nature of series [10]: AUC (0 to 24 hrs) in nu/nu BALB/c mouse at 100 mg/kg, po. It is filed as ADME, organism-based. Details: time < 24 hr, dose 100 mg/kg, route oral. Conditions: plasma.
The nature of series [11]: AUC (0 to 24 hrs) in rat at 10 mg/kg, po. Conditions: plasma. It is filed as ADME, organism-based. Details: time < 24 hr, dose 10 mg/kg, route oral. In outline: as §4
The nature of series [12]: Cmax in nu/nu BALB/c mouse at 100 mg/kg, po. It is filed as ADME, organism-based. Conditions: in vivo. Details: dose 100 mg/kg, route oral.
The nature of series [13]: Clearance in dog at 1 mg/kg, iv and 10 mg/kg, po. It is filed as ADME, organism-based, Canis lupus familiaris. Conditions: in vivo. In a few lines: as §1
The nature of series [14]: Volume of distribution at steady state in dog at 1 mg/kg, iv and 10 mg/kg, po. Conditions: in vivo, read-out: Vdss. It is filed as ADME, organism-based, Canis lupus familiaris. In outline:
as §1

Series [15] is described as follows: AUC (0 to 24 hrs) in dog at 1 mg/kg, iv. It is filed as ADME, organism-based, Canis lupus familiaris. Details: time < 24 hr, dose 1 mg/kg, route intravenous. Conditions: plasma. In outline: as §3
The test system of series [16] is Mus musculus. Put plainly: Gli1 mRNA expression level in human PAN-04 cells xenografted mouse tumor at 25 mg/kg, po after 24 hrs of first dose relative to control. Conditions: PAN-04, po.

Each structure is given as a SMILES string. Values after ≈ are worked out from the molar mass of the structure shown.

Chain of Sonic hedgehog protein (Q62226 25-198 limits assumed): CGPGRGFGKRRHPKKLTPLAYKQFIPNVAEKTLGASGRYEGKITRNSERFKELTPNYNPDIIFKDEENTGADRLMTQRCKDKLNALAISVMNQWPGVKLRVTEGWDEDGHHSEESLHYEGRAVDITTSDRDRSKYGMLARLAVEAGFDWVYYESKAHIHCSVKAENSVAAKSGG

As usually defined, the IC50 is the concentration that inhibits the measured activity by half. For orientation: solubility means the dissolved amount per volume that the medium holds. `CCOc1c(C(=O)NC2CCN(C(=O)CO)CC2)n(C)c2cc(CC)n(CC(=O)c3ccccc3)c(=O)c12`: on Sonic hedgehog protein, the half-maximal inhibitory concentration (IC50) is 6.9 nM. The solubility in series [1] stood at 58 µg/mL (≈ 111 µM).
The corresponding values for `CCc1cc2c(c(OCCF)c(C(=O)NC3CCN(C(=O)CO)CC3)n2C)c(=O)n1CC(=O)c1ccccc1` are 4.9 nM and 69 µg/mL (≈ 128 µM).
For orientation: bioavailability means the share of a dose that reaches the circulation, judged against a reference dose that is usually intravenous. Read a high bioavailability as good availability. The T/C is the ratio of treated to control. One may read the AUC(0-t) as the area under the concentration-time curve up to a stated or last time point. Usually Cmax stands for the maximum level reached in the sampled fluid or tissue. As for `CCc1cc2c(c(OCC(F)(F)F)c(C(=O)NC3CCN(C(=O)CO)CC3)n2C)c(=O)n1CC(=O)c1ccccc1` [TAK-441], the bioavailability amounted to 31.7% in [2] and 90.3% in [6]. The clearance in [3] was 6.63 mL/min/kg; in series [13], 2.69 mL/min/kg. The IC50 at Sonic hedgehog protein amounted to 4.4 nM. The Vd in [4] came out at 0.682 L/kg; in series [14], 2.18 L/kg. Moreover, the values for the T/C in the series with Mus musculus [5] and in the series on Mus musculus [7] were 3% and 46%, respectively. In addition, the AUC(0-t) at 24 h was found to be 45400 ng·h/mL in series [8]; 2530 ng·h/mL in series [9]; 206000 ng·h/mL in [10]; 8030 ng·h/mL in series [11]; 5100 ng·h/mL in [15]. Further, the concentration in solution in [1] (solubility) came to 81 µg/mL (≈ 140 µM). The same compound yielded a Cmax in series [12] of 21500 ng/mL.
For the compound `COc1c(C(=O)NC2CCN(C(=O)CO)CC2)n(C)c2cc(C)n(CC(=O)c3ccccc3)c(=O)c12`, on Sonic hedgehog protein, the IC50 worked out at 14 nM. Moreover, in series [1], the concentration in solution (solubility) came to 77 µg/mL (≈ 156 µM).
The corresponding values for `CCc1cc2c(c(OCC(F)F)c(C(=O)NC3CCN(C(=O)CO)CC3)n2C)c(=O)n1CC(=O)c1ccccc1` are 4.4 nM and 84 µg/mL (≈ 150 µM).
For the compound `CCc1c(C(=O)NC2CCN(C(=O)CO)CC2)n(C)c2cc(CC)n(CC(=O)c3ccccc3)c(=O)c12`, on Sonic hedgehog protein, the IC50 was 95 nM.
As to `CCc1cc2c(c(OC)c(C(=O)NC3CCN(C(=O)CO)CC3)n2C)c(=O)n1CC(=O)c1ccccc1`, the IC50 at Sonic hedgehog protein turned out to be 5.7 nM. Besides, the concentration in solution in series [1] (solubility) came to 63 µg/mL (≈ 124 µM).
With `COc1c(C(=O)NC2CCN(C(=O)CO)CC2)n(C)c2c1c(=O)n(CC(=O)c1ccccc1)c1ccccc21`, the concentration in solution in series [1] (solubility) came to 8.4 µg/mL (≈ 15.8 µM). Moreover, the AUC(0-t) at 24 h in series [10] amounted to 32300 ng·h/mL. For the same compound, the level, % of control at 25 mg/kg in the series on Mus musculus [16] is 5%. In series [12], this compound had a Cmax of 3630 ng/mL.
Turning to `COc1c(C(=O)NC2CCN(C(=O)CO)CC2)n(C)c2c3c(n(CC(=O)c4ccccc4)c(=O)c12)CCCC3`, the IC50 at Sonic hedgehog protein was determined as 96 nM. The compound further showed a solubility in [1] of 80 µg/mL (≈ 150 µM).
